High-throughput results: PubChem, Broad Institute
Rows were chosen to be rich in hits. Some 2.8% of all compounds tested hit in one or more screens of this group.
CAL PDZ FP-1: CAL PDZ (human) peptide binding inhibition; purified CAL PDZ, TMR-peptide fluorescence polarization, 1 h; inhibition, % at 24.9 µM; actives 0.92% (n = 300,000);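 active = mean inhibition of at least 30% with at least half of replicates also reaching 30%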;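 note: 0% = DMSO neutral control and 100% = excess unlabeled competitor peptide PRC23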
CAL PDZ FP-2: inhibitors of human CAL PDZ peptide binding; Q9HD26; purified CAL PDZ, TMR-peptide fluorescence polarization, 1 h; inhibition, % at 20 µM; actives 0.02% (n = 330,000);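 active = highest replicate inhibition of at least 40%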;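 note: plate controls were DMSO neutral control wells for no effect and unlabeled competitor peptide control wells for full effect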
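Material – purified CerCALP PDZ construct · Detection – FP readout, S and P plane fluorescence · Measure – percent inhibition from loss of millipolarization · Controls – unlabelled peptide for full inhibition, DMSO wells as neutral · Probe or stimulus – TMR-labelled reporter peptide T*-PRC34 bound in PDZ groove · Times – 1 h at RT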
SR-BI DiI-HDL act: SR-BI HDL lipid transfer activation; CHO ldlA[mSR-BI] cells, DiI-HDL uptake fluorescence, 3 h; 100 = double the neutral-control signal; activation, % at 12.5 µM; actives 0.096% (n = 320,000); AID 504775;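 active = mean replicate activation of at least 60% and every replicate at or above 60%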;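 note: 0% = median plate neutral-control signal and 100% = twice that signal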
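material = CHO ldlA[mSR-BI] cells | medium = Ham's F12 with 0.5% BSA, HEPES 25 mM, pH 7.4 | reagent = fluorescent DiI-HDL, 10 µg/mL final | compound dosing = single-point compound dose | incubation = 3 h, 37 °C | measured by = bottom-read fluorescence, 550/595 nm | measure = HDL uptake via cellular fluorescence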
dFosB act-1: mouse delta FosB homodimer activation. P13346. purified delta FosB, TAMRA-CDK5 oligo fluorescence polarization; percent of positive-control signal above neutral wells. activation, % at 25 µM. actives 0.99% (n = 340,000). AID 493131;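 active = mean activation above about 17%, with every replicate also reaching it, limit read from the data, passing the limit was not always enough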
Target sequence (P13346 whole entry, looked up): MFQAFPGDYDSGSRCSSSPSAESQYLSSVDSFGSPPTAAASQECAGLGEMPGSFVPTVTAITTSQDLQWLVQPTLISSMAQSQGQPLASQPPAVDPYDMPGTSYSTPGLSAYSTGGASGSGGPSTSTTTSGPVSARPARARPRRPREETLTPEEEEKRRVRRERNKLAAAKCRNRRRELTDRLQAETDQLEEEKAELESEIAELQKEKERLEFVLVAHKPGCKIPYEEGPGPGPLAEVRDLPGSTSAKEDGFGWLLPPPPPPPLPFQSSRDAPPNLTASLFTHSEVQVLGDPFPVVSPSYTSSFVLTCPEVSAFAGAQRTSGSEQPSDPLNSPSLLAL
SR-BI DiI inh: blocks mouse SR-BI lipid uptake from DiI-HDL. AID 488896. actives 0.96% (n = 320,000). inhibition, % at 12.5 µM. Q61009. ldlA[mSR-BI] CHO cells, DiI-HDL uptake fluorescence, 3 h;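 active = mean replicate inhibition of at least 70% and a set share of replicates each scoring 70 or more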;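 note: 0% = median of neutral control wells and 100% = median of positive control wells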
dFosB act-2: activators of mouse delta FosB homodimer DNA binding; purified delta FosB, TAMRA-CDK5 oligo fluorescence polarization; normalised: neutral wells 0, positive control 100; activation, % at 24.9 µM; shares compounds with dFosB act-1; 2,400 tested, under 10 active;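 active = highest replicate activation at or above 34% and every replicate reaching that threshold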;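 note: higher polarization means more probe DNA bound by delta FosB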
The depositor's hits bear a star; . = no result shown.

SMILES | CAL PDZ FP-1 | CAL PDZ FP-2 | SR-BI DiI-HDL act | dFosB act-1 | SR-BI DiI inh | dFosB act-2
O=C(O)c1cc(S(=O)(=O)Nc2ccc(OCc3ccccc3)cc2)ccc1Br | -6 | 0 | -20 | -17 | 20 | .
O=C(N/N=C/c1cccnc1)c1cccc(S(=O)(=O)Nc2cccc(Cl)c2)c1 | 0 | 2 | 14 | 31* | -14 | 1
Cc1ccc(-c2nc(CN(C)C3CCOC3)c(C)o2)s1 (stereo not drawn) | . | -1 | 14 | -2 | -14 | .
CCCCC1=C(C(=O)OCC)C(C(=O)OCC)Oc2ccccc21 (stereo not drawn) | -2 | 0 | 19 | 3 | -19 | .
CC(=O)c1ccc2c3c(cc(C)c2c1)CCCC3 | -2 | 0 | -29 | -2 | 29 | .
CC(C)c1ccc(NC(=O)[C@H](NC(=O)[C@@H]2Cc3ccccc3CN2)c2ccccc2)cc1 | 0 | -4 | -3 | 57* | 3 | 5
COc1ccccc1NS(=O)(=O)c1cccc(NC(=O)Nc2ccc(Cl)cc2)c1 | -8 | -6 | -14 | 26* | 14 | 1
COc1ccc(NC(=O)Cn2nnc(C(=O)Nc3ccc(F)c(Cl)c3)c2N)cc1OC | -4 | -3 | -6 | 23* | 6 | 3
COc1cc(NC(=O)C2CCN(c3cnccn3)CC2)cc(OC)c1OC | 14 | -2 | 4 | -2 | -4 | .
CCOC(=O)c1sc(SCc2ccccc2)c2c1CC(C)(C)CC2=O | 0 | 0 | -42 | -2 | 42 | .
Cc1cc(C)n(CC(O)COc2ccccc2[N+](=O)[O-])n1 (stereo not drawn) | -2 | -3 | -4 | -6 | 4 | .
Cc1ccc(C)c(N2CCN(C(=O)Cn3c(=O)oc4cc(S(=O)(=O)N5CCCC5)ccc43)CC2)c1 | . | -1 | -45 | 35* | 42 | 2
COc1cc(/C=C/C(=O)Nc2cccnc2)cc(OC)c1OC | -13 | -3 | -70 | 18* | 70 | 5
CC(=O)Nc1ccc(S(=O)(=O)NCCc2cc3ccc(C)c(C)c3[nH]c2=O)cc1 | -1 | -3 | 9 | -6 | -9 | .
O=C(Cn1nc(C(=O)O)c2ccccc2c1=O)Nc1cccc(S(=O)(=O)N2CCCCC2)c1 | -4 | -1 | -4 | 28* | 4 | 8
COc1ccc2oc(C(=O)OCC(=O)NCCc3ccc(S(N)(=O)=O)cc3)c(C)c2c1 | -1 | 0 | -13 | 26* | 13 | 5
O=C(CSCc1nc2c(nnn2Cc2ccc(F)cc2)c(=O)[nH]1)Nc1c(Cl)cc(Cl)cc1Cl | -5 | -1 | 7 | 29* | -7 | -2
COc1ccccc1N1C(=O)C2C(C(=O)c3ccccc3)=NN(c3ccccc3OC)C2C1=O (stereo not drawn) | -3 | -1 | . | -4 | . | .
N#C/C(=C(/O)c1ccco1)c1nc2ccccc2s1 | -1 | 1 | 2 | 4 | -2 | .
O=C(CC1S/C(=N/N=C/c2cccs2)NC1=O)Nc1ccccc1F (stereo not drawn) | -2 | 10 | -80 | 32* | 80* | 2
COc1ccc(-c2csc(NC(=O)C3CCN(c4ncnc5sc(C)c(C)c45)CC3)n2)cc1OC | -21 | -2 | -54 | 26* | 54 | -2
Cc1cccc(N(C)S(=O)(=O)c2c(C)[nH]c(C)c2C(=O)N2CCCC2)c1 | -7 | 0 | -8 | -9 | 8 | .
CC(C)C(=O)Nc1cccc(C(=O)N2CCCCC2C)c1 (stereo not drawn) | -2 | -3 | 7 | -8 | -7 | .
Cc1[nH]c(C(=O)N/N=C/c2ccc(C(=O)O)cc2)c(C)c1C(=O)N/N=C/c1ccc(C(=O)O)cc1 | -9 | -1 | 19 | 6 | -19 | .
Cc1cc(C(=O)COc2ccccc2C(N)=O)c(C)n1C1CC1 | 0 | -5 | -5 | -5 | 5 | .
SMILES | CAL PDZ FP-1 | CAL PDZ FP-2 | SR-BI DiI-HDL act | dFosB act-1 | SR-BI DiI inh | dFosB act-2
CSC(=O)NC(=O)NC(=O)c1ccc([N+](=O)[O-])cc1 | -2 | -1 | 3 | -9 | -3 | .
CC1CCN(C(=O)CSC2=NS(=O)(=O)c3cc(F)ccc3N2)CC1 | 3 | 0 | -12 | 7 | 12 | .
O=C(Nc1cc(Cl)ccc1Cl)c1cc(-c2ccco2)on1 | -3 | -2 | -62 | 18* | 62 | -4
COc1ccc(-c2cc(C(=O)Nc3ccc(C(N)=O)cc3)c3ccccc3n2)cc1 | -3 | -3 | . | 37* | . | 8
CC1CN(C2CCCCC2)C(=S)NC1=O (stereo not drawn) | . | -1 | 20 | 1 | -20 | .
O=C(COc1ccc(Cl)cc1)Nc1ccc(NC(=O)c2ccco2)cc1 | . | 0 | . | 25* | . | 9
CCN(CC)c1ccc(C(=C2C=CC(=[N+](CC)CC)C=C2)c2ccccc2)cc1 | -2 | 5 | -54 | -11 | 54 | .
COc1ccc(NC(=O)Nc2ccccc2F)cc1Cl | -3 | -2 | -2 | 22* | 2 | 2
CNC(=S)N/N=C/c1c(Cl)cccc1Cl | 2 | -2 | -3 | 1 | 3 | .
Cc1cccc(CNC(=O)C(C)n2nc(C)c3c(C)n(-c4ccccc4)nc3c2=O)c1 (stereo not drawn) | 0 | -1 | -27 | -5 | 27 | .
COc1ccc(C(CC(=O)O)NC(=O)Cc2ccccc2)cc1OC (stereo not drawn) | -3 | -1 | 25 | -4 | -25 | .
COc1ccccc1-n1nc(C(=O)Nc2ccc3c(c2)OCO3)c2ccccc2c1=O | -2 | -1 | -5 | 24* | 5 | 1
O=C(CSc1ccc(-c2cccnc2)nn1)Nc1ccccc1F | -1 | 1 | 12 | -12 | -12 | .
COc1ccccc1NC(=O)NNC(=O)COc1ccc2ccccc2c1 | -3 | -1 | 14 | 21* | -14 | 2
C/C(N)=C(/C#N)C(=O)CSc1nc2ccccc2c(=O)n1Cc1ccc(C)cc1 | 3 | -2 | 12 | 21* | -12 | 5
CCOC(=O)N1CCN(S(=O)(=O)c2ccc(C(=O)N(CCCN(C)C)c3nc4ccc(CC)cc4s3)cc2)CC1 | -5 | -1 | 23 | 32* | -23 | 1
CCOc1cc(/C=N/Nc2nc3ccccc3[nH]2)cc(Br)c1OCC(=O)N(C)C | 2 | 5 | . | 22* | . | 2
COc1ccc(Cn2c(=S)[nH]c3cc(C(=O)NCc4cccnc4)ccc3c2=O)cc1 | -4 | -1 | 5 | 24* | -5 | 1
Cc1nn(C)c(C)c1NC(=O)CSc1nc(-c2ccccc2Cl)nc2c1cnn2-c1ccccc1 | -5 | -2 | -18 | 122* | 18 | 6
O=C1NC(=S)N/C1=C/c1cc2c(cc1[N+](=O)[O-])OCO2 | -7 | -1 | 6 | 0 | -6 | .
